Legend:
[1] = system: HeLa; experiment: Cytotoxicity against human HeLa cells assessed as growth inhibition at 10 uM after 72 hrs by SRB assay relative to control; assay type: functional; settings: read-out: GI
How it was run: (§1)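 SRB single-dose screen at 10 μM on 293T, A549, Hela and MCF-7 cells. Results reported as percent inhibitory ratio (mean ± SD).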

[2] = Cytotoxicity against human 293T cells assessed as growth inhibition at 10 uM after 72 hrs by SRB assay relative to control; assay type: cell-based; settings: HEK-293T cells, read-out: GI; how it was run: as §1
[3] = system: A549; experiment: Cytotoxicity against human A549 cells assessed as growth inhibition at 10 uM after 72 hrs by SRB assay relative to control; assay type: functional; settings: A549, 72 h, read-out: GI; how it was run: as §1
[4] = system: MCF7; experiment: Cytotoxicity against human MCF7 cells assessed as growth inhibition at 10 uM after 72 hrs by SRB assay relative to control; assay type: functional; settings: MCF7, 72 h, read-out: GI; how it was run: as §1
[5] = system: A549; experiment: Cytotoxicity against human A549 cells after 72 hrs by SRB assay; assay type: functional, cell-based; settings: A549, 72 h
How it was run: (§2)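 SRB assay on 293T, A549, Hela and MCF-7 cells, with cisplatin as reference control. IC50 calculated for each compound from triplicate assays.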

[6] = system: HeLa; experiment: Cytotoxicity against human HeLa cells after 72 hrs by SRB assay; assay type: functional, cell-based; how it was run: as §2
[7] = system: HEK-293T; experiment: Cytotoxicity against human 293T cells after 72 hrs by SRB assay; assay type: cell-based; how it was run: as §2
[8] = system: MCF7; experiment: Cytotoxicity against human MCF7 cells after 72 hrs by SRB assay; assay type: functional, cell-based; settings: MCF7, 72 h; how it was run: as §2

C[C@]12CC[C@H](O)CC1=CC[C@@H]1[C@@H]2CC[C@]2(C)C(c3nn(-c4ccccc4)cc3CNCc3ccccc3)=CC[C@@H]12
inhibition of growth at 10 µM [1]: < 10%
inhibition at 72 h, 10 µM [2]: 50.7%
inhibition of growth at 10 µM [3]: < 10%
inhibition of growth at 10 µM [4]: 25.4%

CCCCNCc1cn(-c2ccccc2)nc1[C@H]1CC[C@H]2[C@@H]3CCC4C[C@@H](O)CC[C@]4(C)[C@H]3CC[C@]12C (stereo partly drawn)
inhibition of growth at 10 µM [1]: 29.3%
inhibition at 72 h, 10 µM [2]: < 10%
inhibition of growth at 10 µM [3]: < 10%
inhibition of growth at 10 µM [4]: 21.9%

CCCNCc1cn(-c2ccccc2)nc1[C@H]1CC[C@H]2[C@@H]3CCC4C[C@@H](O)CC[C@]4(C)[C@H]3CC[C@]12C (stereo partly drawn)
IC50 [5]: 6.02 µM
IC50 [6]: 1.98 µM
inhibition of growth at 10 µM [1]: 90.3%
IC50 [7]: 0.62 µM
inhibition at 72 h, 10 µM [2]: 91.9%
IC50 [8]: 4.84 µM
inhibition of growth at 10 µM [3]: 91.5%
inhibition of growth at 10 µM [4]: 88.6%

CNCc1cn(-c2ccccc2)nc1C1=CC[C@H]2[C@@H]3CC=C4C[C@@H](O)CC[C@]4(C)[C@H]3CC[C@]12C
IC50 [5]: 3.68 µM
IC50 [6]: 3.86 µM
inhibition of growth at 10 µM [1]: 90.5%
IC50 [7]: 2.11 µM
inhibition at 72 h, 10 µM [2]: 91.6%
IC50 [8]: 6.91 µM
inhibition of growth at 10 µM [3]: 82.1%
inhibition of growth at 10 µM [4]: 81.1%

CCCNCc1cn(-c2ccccc2)nc1C1=CC[C@H]2[C@@H]3CC=C4C[C@@H](O)CC[C@]4(C)[C@H]3CC[C@]12C
IC50 [5]: 1.57 µM
IC50 [6]: 3.61 µM
inhibition of growth at 10 µM [1]: 93.5%
IC50 [7]: 7.25 µM
inhibition at 72 h, 10 µM [2]: 93.7%
IC50 [8]: 4.29 µM
inhibition of growth at 10 µM [3]: 91.2%
inhibition of growth at 10 µM [4]: 90.7%

COc1ccccc1NCc1cn(-c2ccccc2)nc1C1=CC[C@H]2[C@@H]3CC=C4C[C@@H](O)CC[C@]4(C)[C@H]3CC[C@]12C
inhibition of growth at 10 µM [1]: < 10%
inhibition at 72 h, 10 µM [2]: < 10%
inhibition of growth at 10 µM [3]: < 10%
inhibition of growth at 10 µM [4]: 18.1%

CCNCc1cn(-c2ccccc2)nc1[C@H]1CC[C@H]2[C@@H]3CCC4C[C@@H](O)CC[C@]4(C)[C@H]3CC[C@]12C (stereo partly drawn)
IC50 [5]: 6.35 µM
IC50 [6]: 3.28 µM
inhibition of growth at 10 µM [1]: 88.4%
IC50 [7]: 5.29 µM
inhibition at 72 h, 10 µM [2]: 91.2%
IC50 [8]: 3.92 µM
inhibition of growth at 10 µM [3]: 92.4%
inhibition of growth at 10 µM [4]: 88.9%

C[C@]12CC[C@H]3[C@@H](CCC4C[C@@H](O)CC[C@@]43C)[C@@H]1CC[C@@H]2c1nn(-c2ccccc2)cc1CNCc1ccccc1 (stereo partly drawn)
inhibition of growth at 10 µM [1]: 48.3%
inhibition at 72 h, 10 µM [2]: 60.8%
inhibition of growth at 10 µM [3]: 56.5%
inhibition of growth at 10 µM [4]: 44.4%

C[C@]12CC[C@H](O)C[C@@H]1CC[C@@H]1[C@@H]2CC[C@]2(C)[C@@H](c3nn(-c4ccccc4)cc3CO)CC[C@@H]12
inhibition of growth at 10 µM [1]: < 10%
inhibition at 72 h, 10 µM [2]: 18.5%
inhibition of growth at 10 µM [3]: < 10%
inhibition of growth at 10 µM [4]: 27.8%

CNCc1cn(-c2ccccc2)nc1[C@H]1CC[C@H]2[C@@H]3CCC4C[C@@H](O)CC[C@]4(C)[C@H]3CC[C@]12C (stereo partly drawn)
inhibition of growth at 10 µM [1]: 41.3%
inhibition at 72 h, 10 µM [2]: 79.2%
inhibition of growth at 10 µM [3]: < 10%
inhibition of growth at 10 µM [4]: 45.9%

CC(C)NCc1cn(-c2ccccc2)nc1C1=CC[C@H]2[C@@H]3CC=C4C[C@@H](O)CC[C@]4(C)[C@H]3CC[C@]12C
IC50 [5]: 2.87 µM
IC50 [6]: 3.49 µM
inhibition of growth at 10 µM [1]: 92.4%
IC50 [7]: 7.51 µM
inhibition at 72 h, 10 µM [2]: 94.7%
IC50 [8]: 6.36 µM
inhibition of growth at 10 µM [3]: 93.3%
inhibition of growth at 10 µM [4]: 92.1%

C[C@]12CC[C@H]3[C@@H](CCC4C[C@@H](O)CC[C@@]43C)[C@@H]1CC[C@@H]2c1nn(-c2ccccc2)cc1CNc1ccccc1 (stereo partly drawn)
inhibition of growth at 10 µM [1]: < 10%
inhibition at 72 h, 10 µM [2]: 12.5%
inhibition of growth at 10 µM [3]: < 10%
inhibition of growth at 10 µM [4]: 16.9%

CCCCNCc1cn(-c2ccccc2)nc1C1=CC[C@H]2[C@@H]3CC=C4C[C@@H](O)CC[C@]4(C)[C@H]3CC[C@]12C
IC50 [5]: 1.93 µM
IC50 [6]: 3.37 µM
inhibition of growth at 10 µM [1]: 92.6%
IC50 [7]: 2.63 µM
inhibition at 72 h, 10 µM [2]: 95.1%
IC50 [8]: 3.18 µM
inhibition of growth at 10 µM [3]: 92.9%
inhibition of growth at 10 µM [4]: 93.7%

CC(C)NCc1cn(-c2ccccc2)nc1[C@H]1CC[C@H]2[C@@H]3CCC4C[C@@H](O)CC[C@]4(C)[C@H]3CC[C@]12C (stereo partly drawn)
IC50 [6]: 1.98 µM
inhibition of growth at 10 µM [1]: 74.1%
IC50 [7]: 1.03 µM
inhibition at 72 h, 10 µM [2]: 87.4%
IC50 [8]: 7.45 µM
inhibition of growth at 10 µM [3]: 30.6%
inhibition of growth at 10 µM [4]: 70.8%
